Test results from ChEMBL document CHEMBL1240345 (Nat Chem Biol, 2009).
Blank lines part the entries; values can stand above or below the compound they belong to. Activity calls are given as the source filed them. The rule behind the calls is not given here.

Columns and labels:
[1] = target: T1, Dual specificity protein phosphatase 6 (Homo sapiens) (UniProt Q16828); experiment: Inhibition of Dusp6 in Tg(dusp:EGFP)pt6 zebrafish assessed as increase in engrailed 2b in prospective mid-hindbrain boundary at 10 uM by RT-PCR
T1 sequence (whole entry): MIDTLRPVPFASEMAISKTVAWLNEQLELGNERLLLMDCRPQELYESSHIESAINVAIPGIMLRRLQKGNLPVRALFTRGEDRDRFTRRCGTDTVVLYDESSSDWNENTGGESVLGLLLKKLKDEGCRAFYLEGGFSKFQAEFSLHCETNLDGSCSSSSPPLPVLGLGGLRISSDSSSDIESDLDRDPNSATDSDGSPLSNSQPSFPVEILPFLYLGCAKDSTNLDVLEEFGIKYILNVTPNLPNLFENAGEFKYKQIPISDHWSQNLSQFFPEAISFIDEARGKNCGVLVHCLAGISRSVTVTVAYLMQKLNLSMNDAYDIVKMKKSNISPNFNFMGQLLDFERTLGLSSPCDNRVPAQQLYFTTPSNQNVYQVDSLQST

[2] = target: T2, Dual specificity protein phosphatase 5 (Homo sapiens) (UniProt Q16690); experiment: Inhibition of Dusp5
T2 sequence (whole entry): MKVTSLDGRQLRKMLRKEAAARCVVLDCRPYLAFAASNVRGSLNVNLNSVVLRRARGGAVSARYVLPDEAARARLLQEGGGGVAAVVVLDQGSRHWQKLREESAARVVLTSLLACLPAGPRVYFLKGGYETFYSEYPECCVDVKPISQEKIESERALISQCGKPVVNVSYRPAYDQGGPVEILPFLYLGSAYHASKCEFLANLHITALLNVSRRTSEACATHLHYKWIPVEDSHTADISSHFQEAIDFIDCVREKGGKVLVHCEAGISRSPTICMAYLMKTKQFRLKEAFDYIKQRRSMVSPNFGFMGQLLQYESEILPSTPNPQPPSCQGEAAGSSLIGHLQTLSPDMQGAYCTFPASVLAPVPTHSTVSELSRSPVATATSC

[3] = target: T1, Dual specificity protein phosphatase 6 (Homo sapiens); experiment: Inhibition of Dusp6 in Tg(dusp:EGFP)pt6 zebrafish assessed as increase in FGF-signaling mediated d2EGFP fluorescence at 10 uM after 2 hrs
In short: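 Tg(dusp6:EGFP)pt6 embryos from natural crosses were raised at 28.5°C to 24 hpf, then placed five per well in E3. Compound was added at 10 μM in 0.5% DMSO, with 0.5% DMSO as vehicle control. d2EGFP intensity was scored visually against vehicle-treated embryos. Assays were run three times, and at least four of five embryos had to share the phenotype.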

[4] = species on record: Danio rerio; experiment: Inhibition of dusp4 gene expression in Tg(dusp:EGFP)pt6 zebrafish embryos; assay type: functional; details: Embryo
[5] = target: T1, Dual specificity protein phosphatase 6 (Homo sapiens); experiment: Inhibition of Dusp6 in Tg(dusp:EGFP)pt6 zebrafish embryo assessed as reduction in scl gene expression; details: concentration not given here
[6] = target: T1, Dual specificity protein phosphatase 6 (Homo sapiens); experiment: Inhibition of Dusp6 in 1-cell stage Tg(dusp:EGFP)pt6 zebrafish embryos injected with XFD mRNA assessed as sef gene expression restoring at 5 uM
In short: (§1)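 Embryos were injected at the 1-2 cell stage with 500 pg of spry4 or XFD mRNA. They were exposed to 5 μM compound at the 1000-cell stage and fixed at shield stage. sef expression was then assessed by in situ hybridization.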

[7] = species on record: Danio rerio; experiment: Increase in cardiac hand2 expression in 10-somite stage Tg(dusp:EGFP)pt6 zebrafish embryo; assay type: functional
[8] = target: T1, Dual specificity protein phosphatase 6 (Homo sapiens); experiment: Inhibition of Dusp6 basal phosphatase activity using 3-o-methylfluoro-rescein phosphate substrate in presence of ERK protein; details: concentration not given here
In short: (§2)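 Recombinant Dusp6 activity was followed as dephosphorylation of the small-molecule substrate 3-O-methylfluorescein phosphate, with or without ERK2 present to stimulate catalysis.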

[9] = target: T1, Dual specificity protein phosphatase 6 (Homo sapiens); experiment: Inhibition of Myc-tagged human Dusp6 expressed in TPA-induced human HeLa cells assessed as decrease in dephosphorylation of pERK measured at 100 uM by immunostaining; assay type: cell-based
[10] = target: T1, Dual specificity protein phosphatase 6 (Homo sapiens); experiment: Inhibition of Dusp6 basal phosphatase activity using 3-o-methylfluoro-rescein phosphate substrate; in short: as §2
[11] = Increase in transcription factor gata4 gene in Tg(dusp:EGFP)pt6 zebrafish embryo anterior lateral plate mesoderm; assay type: functional, Danio rerio
[12] = target: T1, Dual specificity protein phosphatase 6 (Homo sapiens); experiment: Inhibition of Dusp6 in 1-somite stage Tg(dusp:EGFP)pt6 zebrafish assessed as increase in dusp6 FGF target gene expression in tailbud at 10 uM by RT-PCR
[13] = target: T1, Dual specificity protein phosphatase 6 (Homo sapiens); experiment: Inhibition of Dusp6 in 1-cell stage Tg(dusp:EGFP)pt6 zebrafish embryos injected with spry4 mRNA assessed as sef gene expression restoring at 5 uM; in short: as §1
[14] = target: T1, Dual specificity protein phosphatase 6 (Homo sapiens); experiment: Inhibition of Dusp6 in 10-somite stage Tg(dusp:EGFP)pt6 zebrafish assessed as increase in dusp6 FGF target gene expression in mid-hindbrain boundary at 10 uM by RT-PCR
[15] = target: T1, Dual specificity protein phosphatase 6 (Homo sapiens); experiment: Inhibition of […] in Tg(dusp:EGFP);ace mutant zebrafish assessed as increase in FGF-signaling mediated d2EGFP fluorescence in mid-hindbrain boundary at 10 uM after 2 hrs
[16] = species on record: Danio rerio; experiment: Increase in cardiac myl7 expression in 18-somite stage Tg(dusp:EGFP)pt6 zebrafish embryo
[17] = target: T1, Dual specificity protein phosphatase 6 (Homo sapiens); experiment: Inhibition of Dusp6 basal phosphatase activity using 3-o-methylfluoro-rescein phosphate substrate at 10:1 enzyme to ERK protein ration; details: concentration not given here
[18] = target: T1, Dual specificity protein phosphatase 6 (Homo sapiens); experiment: Inhibition of Dusp6 in 1-somite stage Tg(dusp:EGFP)pt6 zebrafish assessed as increase in dusp6 FGF target gene expression in mid-hindbrain boundary at 10 uM by RT-PCR
[19] = species on record: Danio rerio; experiment: Increase in cardiac cmlc2 expression in 18-somite stage Tg(dusp:EGFP)pt6 zebrafish embryo
[20] = species on record: Danio rerio; experiment: Induction of cardiac tissue expansion in larval stage Tg(dusp:EGFP)pt6 zebrafish embryo after 8 hrs; assay type: functional, tissue-based
[21] = target: T1, Dual specificity protein phosphatase 6 (Homo sapiens); experiment: Inhibition of Dusp6 in Tg(dusp:EGFP)pt6 zebrafish assessed as increase in spry4 gene expression at 10 uM by RT-PCR
[22] = target: T1, Dual specificity protein phosphatase 6 (Homo sapiens); experiment: Inhibition of Dusp6 in 10-somite stage Tg(dusp:EGFP)pt6 zebrafish assessed as increase in dusp6 FGF target gene expression in rhombomere 4 at 10 uM by RT-PCR
[23] = Increase in transcription factor nkx2.5 gene in Tg(dusp:EGFP)pt6 zebrafish embryo anterior lateral plate mesoderm; assay type: functional, Danio rerio
[24] = target: T3, M-phase inducer phosphatase 2 (Homo sapiens, UniProt P30305); experiment: Inhibition of Cdc25B
T3 sequence (P30305 whole entry): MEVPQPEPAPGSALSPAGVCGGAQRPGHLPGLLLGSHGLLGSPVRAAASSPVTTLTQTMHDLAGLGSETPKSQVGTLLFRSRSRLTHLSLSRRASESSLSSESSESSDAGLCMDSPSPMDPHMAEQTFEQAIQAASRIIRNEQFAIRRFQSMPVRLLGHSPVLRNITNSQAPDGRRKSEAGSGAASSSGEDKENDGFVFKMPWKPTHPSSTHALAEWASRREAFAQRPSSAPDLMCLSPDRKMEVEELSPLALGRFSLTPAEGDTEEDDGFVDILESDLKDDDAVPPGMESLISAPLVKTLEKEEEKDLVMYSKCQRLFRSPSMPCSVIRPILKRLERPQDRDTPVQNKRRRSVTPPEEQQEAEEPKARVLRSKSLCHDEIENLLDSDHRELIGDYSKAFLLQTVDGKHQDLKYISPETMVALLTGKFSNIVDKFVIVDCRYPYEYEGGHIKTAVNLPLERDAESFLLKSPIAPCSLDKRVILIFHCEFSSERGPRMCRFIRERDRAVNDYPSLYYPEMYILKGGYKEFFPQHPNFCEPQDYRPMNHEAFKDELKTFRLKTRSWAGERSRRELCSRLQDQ

[25] = species on record: Danio rerio; experiment: Inhibition of dusp1 gene expression in Tg(dusp:EGFP)pt6 zebrafish embryos; assay type: functional; details: Embryo
[26] = target: T4, Tyrosine-protein phosphatase non-receptor type 1 (Homo sapiens, UniProt P18031); experiment: Inhibition of PTP1B
T4 sequence (P18031 whole entry): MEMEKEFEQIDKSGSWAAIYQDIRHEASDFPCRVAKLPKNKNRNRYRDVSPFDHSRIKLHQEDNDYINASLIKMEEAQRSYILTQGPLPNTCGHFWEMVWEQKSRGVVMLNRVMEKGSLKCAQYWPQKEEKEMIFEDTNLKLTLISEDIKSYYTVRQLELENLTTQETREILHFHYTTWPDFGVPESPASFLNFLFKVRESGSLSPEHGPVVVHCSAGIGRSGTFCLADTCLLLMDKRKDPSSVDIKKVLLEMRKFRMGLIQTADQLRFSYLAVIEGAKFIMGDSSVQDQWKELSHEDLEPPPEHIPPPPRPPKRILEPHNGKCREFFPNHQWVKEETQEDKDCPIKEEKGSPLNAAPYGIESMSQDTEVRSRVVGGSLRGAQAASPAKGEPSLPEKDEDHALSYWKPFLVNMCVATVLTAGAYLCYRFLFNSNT

[27] = target: Dual specificity protein phosphatase 3 (Homo sapiens, UniProt P51452); experiment: Inhibition of Dusp3/VHR
Chain of Dual specificity protein phosphatase 3 (P51452 whole entry): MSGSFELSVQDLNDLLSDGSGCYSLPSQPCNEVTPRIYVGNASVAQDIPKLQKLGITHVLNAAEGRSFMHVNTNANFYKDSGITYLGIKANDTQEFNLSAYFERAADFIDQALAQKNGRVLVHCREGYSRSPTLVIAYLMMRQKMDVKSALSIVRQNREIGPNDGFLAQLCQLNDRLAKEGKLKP

[28] = target: T1, Dual specificity protein phosphatase 6 (Homo sapiens); experiment: Inhibition of Dusp6 in Tg(dusp:EGFP)pt6 zebrafish embryo assessed as reduction in etv2 gene expression
[29] = target: T1, Dual specificity protein phosphatase 6 (Homo sapiens); experiment: Inhibition of Dusp6 in 10-somite stage Tg(dusp:EGFP)pt6 zebrafish assessed as increase in dusp6 FGF target gene expression in tailbud at 10 uM by RT-PCR
[30] = species on record: Danio rerio; experiment: Inhibition of dusp7 gene expression in Tg(dusp:EGFP)pt6 zebrafish embryos; assay type: functional; details: Embryo
[31] = target: T5, Dual specificity protein phosphatase 6 (Homo sapiens, UniProt Q16828); experiment: Inhibition of Myc-tagged human Dusp6 expressed in TPA-induced human HeLa cells assessed as decrease in dephosphorylation of pERK measured by immunostaining; assay type: cell-based
T5 sequence (Q16828 whole entry): T1 sequence (whole entry)
In short: (§3)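 HeLa cells (2,000 per collagen-coated well; DMEM, 10% FBS, 37°C, 5% CO2) were transfected with human c-Myc-Dusp1 or c-Myc-Dusp6. After 20 h, quadruplicate wells received ten two-fold concentrations of compound for 15 min, then TPA (500 ng/ml) for 15 min. Cells were fixed and immunostained for pERK and c-Myc, and 1000 Myc-gated cells were imaged. pERK restoration was expressed as Kolmogorov-Smirnov values normalized to vehicle-treated transfected wells. Six independent experiments were run.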

[32] = target: T1, Dual specificity protein phosphatase 6 (Homo sapiens); experiment: Inhibition of Dusp6 in Tg(dusp:EGFP)pt6 zebrafish assessed as increase in il17rd gene expression at 10 uM by RT-PCR
[33] = target: T6, Dual specificity protein phosphatase 1 (Homo sapiens, UniProt P28562); experiment: Inhibition of Myc-tagged human Dusp1 expressed in TPA-induced human HeLa cells assessed as decrease in dephosphorylation of pERK measured by immunostaining; assay type: cell-based; in short: as §3
T6 sequence (P28562 whole entry): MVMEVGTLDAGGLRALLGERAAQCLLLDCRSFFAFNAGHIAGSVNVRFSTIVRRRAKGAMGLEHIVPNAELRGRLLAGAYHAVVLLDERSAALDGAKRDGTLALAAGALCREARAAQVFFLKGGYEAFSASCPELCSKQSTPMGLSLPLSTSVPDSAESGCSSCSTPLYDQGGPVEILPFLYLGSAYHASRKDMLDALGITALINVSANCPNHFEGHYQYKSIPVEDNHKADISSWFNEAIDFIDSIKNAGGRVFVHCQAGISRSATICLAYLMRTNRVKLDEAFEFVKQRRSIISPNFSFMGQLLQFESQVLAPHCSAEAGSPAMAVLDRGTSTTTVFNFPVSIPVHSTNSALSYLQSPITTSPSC

[34] = target: T1, Dual specificity protein phosphatase 6 (Homo sapiens); experiment: Inhibition of Dusp6 in 1-somite stage Tg(dusp:EGFP)pt6 zebrafish assessed as increase in dusp6 FGF target gene expression in rhombomere 4 at 10 uM by RT-PCR
[35] = species on record: Danio rerio; experiment: Inhibition of dusp5 gene expression in Tg(dusp:EGFP)pt6 zebrafish embryos; assay type: functional; details: Embryo
[36] = species on record: Danio rerio; experiment: Inhibition of dusp22a gene expression in Tg(dusp:EGFP)pt6 zebrafish embryos; assay type: functional; details: Embryo
[37] = target: T7, Dual specificity protein phosphatase 1 (Homo sapiens) (UniProt P28562); experiment: Inhibition of Myc-tagged human Dusp1 expressed in TPA-induced human HeLa cells assessed as decrease in dephosphorylation of pERK measured at 100 uM by immunostaining; assay type: cell-based
T7 sequence (whole entry): T6 sequence (P28562 whole entry)

inhibition [1]: Active
inhibition [2]: inactive
inhibition [3]: Dose-dependent effect
inhibition [5]: 93%
inhibition [6]: inactive
inhibition [8]: 57%
inhibition [9]: Active
inhibition [10]: inactive
inhibition [12]: Active
inhibition [13]: inactive
inhibition [14]: Active
inhibition [15]: inactive
inhibition [17]: 30%
inhibition [18]: Active
inhibition [21]: Active
inhibition [22]: Active
IC50 [24]: Not Active
IC50 [26]: Not Active
IC50 [27]: Not Active
inhibition [28]: Active
inhibition [29]: Active
IC50 [31]: 12.3 µM
inhibition [32]: Active
IC50 [33]: 11.5 µM
inhibition [34]: Active
SMILES: O=C1/C(=C/c2ccccc2)C(NC2CCCCC2)c2ccccc21 (stereo not drawn)
inhibition [4]: Active
Activity [7]: 32%
Activity [11]: 81%
Activity [16]: 81%
Activity [19]: 81%
Activity [20]: Active
Activity [23]: 91%
inhibition [25]: Active
inhibition [30]: Active
inhibition [35]: Active
inhibition [36]: Active

inhibition [9]: inactive
inhibition [37]: inactive
SMILES: O=C1CC(NC2CCCCC2)c2ccccc21 (stereo not drawn)
